According to ChEMBL document CHEMBL3877310, “Rickettsia prowazekii methionine aminopeptidase as a promising target for the development of antibacterial agents” (Bioorg Med Chem, 2017):
The source made the active and inactive calls. The calls are words filed in the database; no cut-off is given here.

Legend:
Rattus norvegicus [1] = species: Rattus norvegicus; experiment: Cytotoxicity against CD rat primary pulmonary vascular endothelial cells assessed as reduction in cell viability at 0.003 to 3 uM measured after 72 hrs by WST1 assay; assay type: toxicity, cell-based
Outline: (§1)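 Uninfected primary CD-rat pulmonary ECs (passage <15, DMEM high glucose/10% FBS/4 mM L-glutamine, 37 °C, 5% CO2) exposed to compounds over graded ranges with 0.3% DMSO as solvent. Viability read as WST-1 metabolism.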

[2] = molecular target: Methionine aminopeptidase 1 (Homo sapiens, UniProt P53582); experiment: (§2) Inhibition of recombinant full length human His-tagged methionine aminopeptidase 1 expressed in Escherichia coli BL21(DE3) using methionylprolyl-p-nitroanilide as substrate preincubated for 20 mins followed by substrate addition measured for 20 mins in presence of CoCl2 by proline aminopeptidase coupled enzyme assay
Rattus norvegicus [3] = species: Rattus norvegicus; experiment: Cytotoxicity against CD rat primary pulmonary vascular endothelial cells assessed as reduction in cell viability at 0.02 to 20 uM measured after 72 hrs by WST1 assay; assay type: toxicity, cell-based; outline: as §1
Rattus norvegicus [4] = species: Rattus norvegicus; experiment: Cytotoxicity against CD rat primary pulmonary vascular endothelial cells assessed as reduction in cell viability at 0.3 to 300 uM measured after 72 hrs by WST1 assay; assay type: toxicity, cell-based; outline: as §1
Endothelial cell [5] = experiment: Antibacterial activity against Rickettsia prowazekii str. Breinl infected in CD rat primary pulmonary vascular endothelial cells assessed as protection against bacterial infection by measuring restoration of host cell viability at 0.3 to 300 uM measured 72 hrs post infection by WST1 assay; assay type: functional, cell-based
Rattus norvegicus [6] = species: Rattus norvegicus; experiment: Cytotoxicity against CD rat primary pulmonary vascular endothelial cells assessed as reduction in cell viability at 0.03 to 30 uM measured after 72 hrs by WST1 assay; assay type: toxicity, cell-based; outline: as §1
Endothelial cell [7] = experiment: Antibacterial activity against Rickettsia prowazekii str. Breinl infected in CD rat primary pulmonary vascular endothelial cells assessed as protection against bacterial infection by measuring restoration of host cell viability at 0.03 to 30 uM measured 72 hrs post infection by WST1 assay; assay type: functional, cell-based
[8] = molecular target: Methionine aminopeptidase 2 (Homo sapiens, UniProt P50579); experiment: as §2, with “N-terminal GST/His6-tagged” for “His-tagged”, “2” for “1”, “baculovirus infected sf9 cells” for “Escherichia coli BL21(DE3)”, “MnCl2” for “CoCl2”
[9] = (§3) Antibacterial activity against Rickettsia prowazekii str. Breinl infected with 50:1 multiplicity of infection in CD rat primary pulmonary vascular endothelial cells assessed as restoration of host cell viability by measuring fold reduction in viability at 0.003 to 3 uM measured 72 hrs post infection by WST1 assay relative to control; assay type: functional
Endothelial cell [10] = experiment: Antibacterial activity against Rickettsia prowazekii str. Breinl infected in CD rat primary pulmonary vascular endothelial cells assessed as protection against bacterial infection by measuring restoration of host cell viability at 0.003 to 3 uM measured 72 hrs post infection by WST1 assay; assay type: functional, cell-based
[11] = as §3, with “0.3” for “0.003”, “300” for “3”; assay type: functional
Rattus norvegicus [12] = species: Rattus norvegicus; experiment: Cytotoxicity against CD rat primary pulmonary vascular endothelial cells assessed as effect on appearance of cell monolayers at 300 uM measured after 72 hrs by Hoechst 33258/phalloidin staining based fluorescence microscopic analysis; assay type: toxicity
Endothelial cell [13] = experiment: Antibacterial activity against Rickettsia prowazekii str. Breinl infected in CD rat primary pulmonary vascular endothelial cells assessed as bacterial shape change at 300 uM measured 72 hrs post infection by Hoechst 33258/phalloidin staining based fluorescence microscopic analysis; assay type: functional
Endothelial cell [14] = experiment: Antibacterial activity against Rickettsia prowazekii str. Breinl infected in CD rat primary pulmonary vascular endothelial cells assessed as bacterial shape change at 25 ug/ml measured 72 hrs post infection by Hoechst 33258/phalloidin staining based fluorescence microscopic analysis; assay type: functional
Rattus norvegicus [15] = species: Rattus norvegicus; experiment: Cytotoxicity against CD rat primary pulmonary vascular endothelial cells assessed as reduction in cell viability at 0.0075 to 7.5 uM measured after 72 hrs by WST1 assay; assay type: toxicity, cell-based; outline: as §1

Chain of Methionine aminopeptidase 2 (P50579 whole entry): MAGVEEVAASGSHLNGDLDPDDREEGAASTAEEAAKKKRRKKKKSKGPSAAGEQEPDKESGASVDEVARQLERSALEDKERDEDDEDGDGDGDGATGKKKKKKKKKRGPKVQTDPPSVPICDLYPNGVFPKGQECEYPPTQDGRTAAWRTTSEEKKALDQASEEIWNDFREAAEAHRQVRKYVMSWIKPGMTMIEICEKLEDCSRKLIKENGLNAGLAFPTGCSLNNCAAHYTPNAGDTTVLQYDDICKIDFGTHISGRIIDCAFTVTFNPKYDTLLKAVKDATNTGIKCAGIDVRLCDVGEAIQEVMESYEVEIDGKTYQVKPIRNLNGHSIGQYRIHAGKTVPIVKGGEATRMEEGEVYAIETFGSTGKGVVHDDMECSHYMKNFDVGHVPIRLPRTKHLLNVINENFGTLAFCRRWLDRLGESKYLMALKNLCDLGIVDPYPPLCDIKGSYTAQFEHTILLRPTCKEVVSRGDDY

Cc1ccc2cccc(O)c2n1 [8-HYDROXY QUINALDINE]
Activity (Rattus norvegicus [1]): Non-Toxic | IC50 [2]: > 15 µM

Oc1c(CN2CCOCC2)cc(Cl)c2cccnc12
Activity (Rattus norvegicus [3]): Non-Toxic

Nc1nnc(SCc2ccc(F)cc2)[nH]1
Activity (Rattus norvegicus [4]): Non-Toxic | Activity (Endothelial cell [5]): Active

Oc1ccc(Cl)c2cccnc12 [CLOXYQUIN]
Activity (Rattus norvegicus [6]): Non-Toxic | Activity (Endothelial cell [7]): Active

Nc1n[nH]c(SCc2ccccc2Cl)n1
Activity (Rattus norvegicus [4]): Non-Toxic | Activity (Endothelial cell [5]): Active

CC(C)c1ccc(CSc2nnc(N)[nH]2)cc1
Activity (Rattus norvegicus [6]): Non-Toxic

Cc1ccc(CSc2nnc(N)[nH]2)cc1
Activity (Rattus norvegicus [4]): Non-Toxic | Activity (Endothelial cell [5]): Active

O=C(O)c1ccc(-c2ccccc2Cl)o1
Activity (Rattus norvegicus [4]): Non-Toxic

CC(C)(C)c1ccc(CSc2nnc(N)[nH]2)cc1
Activity (Rattus norvegicus [6]): Non-Toxic | IC50 [8]: > 15 µM

Nc1nnc(SCc2ccc(Cl)cc2Cl)[nH]1
Activity (Rattus norvegicus [6]): Non-Toxic

O=[N+]([O-])c1cc(CN2CCOCC2)c(O)c2ncccc12
Activity (Rattus norvegicus [1]): Non-Toxic | fold change (FC) [9]: 1.2 | Activity (Endothelial cell [10]): Active

Oc1cccc2cccnc12 [OXYQUINOLINE]
IC50 [2]: 12.9 µM | Activity (Rattus norvegicus [6]): Non-Toxic | IC50 [8]: 1.27 µM | Activity (Endothelial cell [7]): Active

O=C(O)c1ccc(-c2cc(Cl)ccc2Cl)o1
Activity (Rattus norvegicus [4]): Non-Toxic

O=[N+]([O-])c1ccc(O)c2ncccc12 [NITROXOLINE]
Activity (Rattus norvegicus [1]): Non-Toxic

Nc1n[nH]c(SCc2ccccc2)n1
Activity (Rattus norvegicus [4]): Non-Toxic | Activity (Endothelial cell [5]): Active

Nc1nnc(SCc2ccc(Cl)cc2)[nH]1
fold change (FC) [11]: 1.2 | Activity (Rattus norvegicus [12]): Non-Toxic | Activity (Endothelial cell [13]): Active | Activity (Rattus norvegicus [4]): Non-Toxic | Activity (Endothelial cell [5]): Active

C[C@H]1c2cccc(O)c2C(=O)C2=C(O)[C@]3(O)C(=O)C(C(N)=O)=C(O)[C@@H](N(C)C)[C@@H]3[C@@H](O)[C@@H]21
Activity (Endothelial cell [14]): Active

O=[N+]([O-])c1cc(CN2CCCCC2)c(O)c2ncccc12
Activity (Rattus norvegicus [15]): Non-Toxic
